System: MS2 coat protein
Experiment: apparent Kd, MS2 coat protein; higher = weaker binding; RNA-MaP array; theophylline 2 mM where present
Procedure, shortened: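 Two titrations, one without ligand and one with constant ligand, were run with SNAP-549-labelled MS2 coat protein from 0.7 or 1.5 nM, doubling to 3 µM. The targets were designs transcribed by stalled E. coli RNA polymerase on Illumina sequencing-chip clusters, in 100 mM Tris-HCl pH 7.5, 80 mM KCl, 4 mM MgCl2, BSA, DTT, yeast tRNA and Tween-20. The apparent Kd is the median of filtered per-cluster binding-curve fits, with green signal normalised to red-channel RNA signal and control-cluster median Fmax.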

[1] = designed as: OFF switch for theophylline, no ligand
[2] = ligand present: theophylline, designed as: OFF switch for theophylline
[3] = designed as: ON switch for theophylline, no ligand
[4] = ligand present: theophylline, designed as: ON switch for theophylline

## UAUAUAUGGAUGGAUACCAGCAGAGAAAACGUUUAUCCUAACAUGAGGAUCACCCAUGUAUGCCCUUGGCAGCUGUUUAUAUAUA
[1]
  apparent Kd: 26.6 nM
[2]
  apparent Kd: 29.1 nM

## ACAUGUCUUAUAGAUACCAGACAGGACAUGAGGAUCACCCAUGUAAUGUAUACAUGCAGAGUCCCUUGGCAGCUAAGGUCAUAGA
[3]
  apparent Kd: 77.6 nM
[4]
  apparent Kd: 66.3 nM

## AACCGAGGCUAUCCACAAAGAAAAUGUGAUACCAGAAUAAUUUUAUUCCCUUGGCAGCAUGACAUGAGGAUCACCCAUGUGUCUU
[3]
  apparent Kd: 32.3 nM
[4]
  apparent Kd: 35.6 nM

## UUCAAAGGGAACGGUGCUGGUAACAGAGAUACCAGAGUAAUAAUACUCCCUUGGCAGCUCAUAACAUGAGGAUCACCCAUGUAAU
[1]
  apparent Kd: 13.4 nM
[2]
  apparent Kd: 16.6 nM

## UAAAACAUGAGGAUCACCCAUGUAAAUGAUACCAGAGUGAUGAUCCUCCCUUGGCAGCAUAACGCUGAUUGAUUACAAUCAGCGA
[3]
  apparent Kd: 95.9 nM
[4]
  apparent Kd: 267 nM

## UGUAUGUGAUUUGAUACCAGUCCAACUGGUAAAACAUGAGGAUCACCCAUGUAAAAUUGGGACCCUUGGCAGCAAAUCGCAUACU
[3]
  apparent Kd: 355 nM
[4]
  apparent Kd: 30.1 nM

## AGACAUGAGGAUCACCCAUGUAGCAUGGAUACCAGAUGUAGAUUUAUCCCUUGGCAGCUGUGGUAAAGUGAUGCAUUGCUCCUAG
[1]
  apparent Kd: 37.8 nM
[2]
  apparent Kd: 42.2 nM

## CUCUGGUGCUGAGUGAGUGUCGUGACUGAUACCAGAUGCCUUUACAUCCCUUGGCAGCAGUACAUGAGGAUCACCCAUGUAUUCC
[1]
  apparent Kd: 22.1 nM
[2]
  apparent Kd: 182 nM

## AACAUGAGGAUUGAUACCAGUCCAUGAGGAUCACAUGAGGAUCACCCAUGUGGAACAUGAGGCCCUUGGCAGCAGUACAACAUGA
[3]
  apparent Kd: 15.6 nM
[4]
  apparent Kd: 11 nM

## AACAUCUGGCGUGAUACCAGCCACAUGAGGAUCACCCAUGUCAACACUCGCAAUUGCGACGGCCCUUGGCAGCACGCAUCCUCAG
[3]
  apparent Kd: 64 nM
[4]
  apparent Kd: 12.1 nM

## ACGACGCAUAGUGAUACCAGUAGAACAUGAGGAUCACCCAUGUCUGUGGCGCUCCGCCUCUGCCCUUGGCAGCACUAUGCGUCAG
[3]
  apparent Kd: 12.4 nM
[4]
  apparent Kd: 18.6 nM

## UGUAACAUGAGGAUCACCCAUGUGAGUGAUACCAGACUAGUAUUAGUCCCUUGGCAGCACGUUGGGCGAGUGUAUAGUCUAUGCG
[3]
  apparent Kd: 112 nM
[4]
  apparent Kd: 110 nM

## AGACAUGAGGAUCACCCAUGUAGCAUGGAUACCAGAUGUAGAUUAGUCCCUUGGCAGCUGUGGUAAAGUGAUGCAUUGCUCCUAG
[1]
  apparent Kd: 49.2 nM
[2]
  apparent Kd: 47.4 nM

## UGGCAGGAGUGAUCCUCCUGCCAAGGUGAUACCAGCAUCGAAAGAUGCCCUUGGCAGCACCAACAUGAGGAUCACCCAUGUAAUA
[3]
  apparent Kd: 108 nM
[4]
  apparent Kd: 47.9 nM

## UAUAUUGUGAUGGAUACCAGCAGAGAAAACGUUUAUCCUAACAUGAGGAUCACCCAUGUAUGCCCUUGGCAGCUGUUGUGAUAUA
[1]
  apparent Kd: 71.4 nM
[2]
  apparent Kd: 46.9 nM

## ACAUGAGGAUCACCCAUGUAAAUCCUCGAUACCAGCCAAAGGAGAGGCCCUUGGCAGCGGAAAGGCCGGGUAUAAAUGUCCGGCC
[3]
  apparent Kd: 134 nM
[4]
  apparent Kd: 126 nM

## UGCGUACAUGAGGAUCACCCAUGUAUAGAUACCAGUCACCCAUGUGGCCCUUGGCAGCUAACAUGAGGAUCACUACAUGAGGAUC
[1]
  apparent Kd: 34.5 nM
[2]
  apparent Kd: 141 nM

## UCGACAGUGAACGAUACCAGCGUCACGUGGCCGGUGGUCACAUGAGGAUCACCCAUGUAACGCCCUUGGCAGCGUGCACGUAUCA
[1]
  apparent Kd: 20.6 nM
[2]
  apparent Kd: 182 nM

## CCUAGCACACAUGAUACCAGCGACAUGAGGAUCACCCAUGUACGGCGUGUAUCGCAAGGUUGCCCUUGGCAGCAUGAUAGUGCUG
[1]
  apparent Kd: 14.4 nM
[2]
  apparent Kd: 182 nM

## AUUGCGAGUGAGUCGUGUAACGAUUCAGAUACCAGGCAUUUCGUUGUCCCUUGGCAGCUGUCUUACAUGAGGAUCACCCAUGUUA
[1]
  apparent Kd: 52.3 nM
[2]
  apparent Kd: 106 nM

## CCCAACAGUGAUGCCGGUGUUGGUGGUGAUACCAGCGUCUUAUGGCGCCCUUGGCAGCACCAACAUGAGGAUCACCCAUGUGAAA
[3]
  apparent Kd: 55.2 nM
[4]
  apparent Kd: 409 nM

## UUUAUGGAGCUUUUAUUUACGAUUUCUGAUACCAGUGUUUCAUUUCACCCUUGGCAGCAGUGACAUGAGGAUCACCCAUGUAAUA
[3]
  apparent Kd: 28 nM
[4]
  apparent Kd: 22.3 nM

## CUCUUCCGGAAGGAUACCAGCUACAUGAGGAUCACCCAUGUAGGAGCGGGUUUCUAAUGUAGCCCUUGGCAGCCUUAGCCCGUCG
[1]
  apparent Kd: 17.6 nM
[2]
  apparent Kd: 60.7 nM

## ACCAUGUAAUCAGAUACCAGACAUCUUUUAAAUCAUAUUACAUGAGGAUCACCCAUGUUGGUCCCUUGGCAGCUGAAAUAUUUCA
[3]
  apparent Kd: 356 nM
[4]
  apparent Kd: 109 nM

## AGUACACGAACUGAUACCAGCCGGACAUGAGGAUCACCCAUGUCCUACCUCUGUUCGGUUGGCCCUUGGCAGCAGUUCGUGUACA
[3]
  apparent Kd: 81.6 nM
[4]
  apparent Kd: 121 nM

## AGCGACAUGCAUGAUACCAGCUACAUGAGGAUCACCCAUGUACGUCAGUAAUGACUGUGUAGCCCUUGGCAGCAUAGAGCAUGUA
[1]
  apparent Kd: 17.5 nM
[2]
  apparent Kd: 44.5 nM

## GAGCUGAUGUAGAGCCUUUAGUUCUGAGAUACCAGUACAGAAAUGUACCCUUGGCAGCUCAGCUUUACAUGAGGAUCACCCAUGU
[1]
  apparent Kd: 19 nM
[2]
  apparent Kd: 23.7 nM

## GAAACGUAGGUGGAGCGGUGAAAUGGCGAUACCAGCGUGGAAACAUGCCCUUGGCAGCGUUAGAACAUGAGGAUCACCCAUGUUU
[1]
  apparent Kd: 13.3 nM
[2]
  apparent Kd: 58.2 nM

## GAAAGAUGAGGCGGCAGUACCGAUGUCGAUACCAGCAUGAACAAAUGCCCUUGGCAGCGACAUGAGGAUCACCCAUGUAUCUGCG
[1]
  apparent Kd: 11.3 nM
[2]
  apparent Kd: 127 nM

## UAAAACAUGAGGAUCACCCAUGUAAUUGAUACCAGAGUGAUGAUCCUCCCUUGGCAGCAAAUAACGCAUUGGAAACAAUGCGAAA
[3]
  apparent Kd: 56.4 nM
[4]
  apparent Kd: 189 nM

## AAGGUGAUCCGUGAUACCAGCUCAACAUGAGGAUCACCCAUGUAACGGACGAAAGUCCGGAGCCCUUGGCAGCACGGUAAUAAUA
[3]
  apparent Kd: 11.2 nM
[4]
  apparent Kd: 11.4 nM

## ACAUGAGGAUCACCCAUGUUCCUCAUUGAUACCAGUGAAUUUAGACGCCCUUGGCAGCGAGUUUUUUAAGAAGAAGUUUUUUUUU
[1]
  apparent Kd: 421 nM
[2]
  apparent Kd: 1110 nM

## ACAUGAGGAUCACCCAUGUUCCUCUUUGAUACCAGUGAGUUGUUUCGCCCUUGGCAGCGAGUUUUUUUUUUUUUGUUUUGUUUGG
[1]
  apparent Kd: 274 nM
[2]
  apparent Kd: 390 nM

## UCGUGUAUAUCGGAUACCAGUGAAAUCGAUACAUGAGGAUCACCCAUGUGAGAGGAUGUACACCCUUGGCAGCUGUAUAUAUCUG
[3]
  apparent Kd: 24.3 nM
[4]
  apparent Kd: 13.6 nM

## UCCUCAUGGCAUGAUACCAGACCUAACAUGAGGAUCACCCAUGUAUCAGGCAAUUGUUACGUCCCUUGGCAGCAUGUAUGCCGAC
[3]
  apparent Kd: 70.2 nM
[4]
  apparent Kd: 138 nM

## UUUAAAAUAACAGAUACCAGCGUGUUAUAAAACAUGAGGAUCACCCAUGUAGUGAUCAAGCGCCCUUGGCAGCUGGUAUUUUAGG
[3]
  apparent Kd: 151 nM
[4]
  apparent Kd: 167 nM

## GAUAGUUGAUGGGAUACCAGCCUACACAUGAGGAUCACCCAUGUGAUUCGUGUACGACUGGGCCCUUGGCAGCCCAUAUUGUGUA
[3]
  apparent Kd: 107 nM
[4]
  apparent Kd: 55.1 nM

## UUAUUUAUAAUGGAUACCAGUAUAAUGGCCGCAAAUCCUGACAUGAGGAUCACCCAUGUAUGCCCUUGGCAGCUGUUAUGGGUUU
[1]
  apparent Kd: 41.1 nM
[2]
  apparent Kd: 57.6 nM

## GUAUGGAAACAUACUAGGGUAUCGUGAGAUACCAGUACAGAAAUGUACCCUUGGCAGCUCGCGCAUACAUGAGGAUCACCCAUGU
[1]
  apparent Kd: 18.8 nM
[2]
  apparent Kd: 29.3 nM

## ACAUGAGGAUCACCCAUGUUCCUCAUUGAUACCAGUGAAUUUAGACGCCCUUGGCAGCGAGUUUUUGAAGAAGAAGUUUUUUUUU
[1]
  apparent Kd: 545 nM
[2]
  apparent Kd: 1080 nM

## ACAUGAGGAUCACCCAUGUUCCUCGCCGAUACCAGUGAAGAAUUACGCCCUUGGCAGCGGAAUGAGUGUUUUGGAGAUGAGGUAC
[1]
  apparent Kd: 62.4 nM
[2]
  apparent Kd: 107 nM

## ACAUGAGGAUCACCCAUGUCAGGGCACGAUACCAGCUGAUCCGAUGGCCCUUGGCAGCGUGACGUGUGGUCAUGAGGAUCACCCG
[3]
  apparent Kd: 189 nM
[4]
  apparent Kd: 156 nM

## AGACAUGUAAGAUAAUUGACUUUUACAGAUACCAGACUGUCUAAUGUCCCUUGGCAGCUGCAUUACAUGAGGAUCACCCAUGUUA
[1]
  apparent Kd: 19.2 nM
[2]
  apparent Kd: 17.9 nM

## AGCACAUGAGGAUCACCCAUGUGAGGUGAUACCAGUGAGAAGAAGCACCCUUGGCAGCACUUGGGUACAUGAGGAUCACCCAUGU
[1]
  apparent Kd: 58.9 nM
[2]
  apparent Kd: 169 nM

## GUUAUAUUAAUUGAUACCAGCGAGAAAACAUGAGGAUCACCCAUGUUCGCCCAUGUUAAGCGCCCUUGGCAGCAAUUUUAUUAGC
[1]
  apparent Kd: 30.6 nM
[2]
  apparent Kd: 91.6 nM

## ACAUGAGGAUCACCCAUGUGCCGUCUUGAUACCAGACCCGAAGUAGUCCCUUGGCAGCAACUACGUGACGGUCGCGCAUGUGUAG
[1]
  apparent Kd: 19.8 nM
[2]
  apparent Kd: 28.7 nM

## GAUGAACUAUUUGAUACCAGACUACAUGAGGAUCACCCAUGUGAGUUUCCUCCUCUGCCAGUCCCUUGGCAGCAAAUAGUUUAUC
[1]
  apparent Kd: 56.5 nM
[2]
  apparent Kd: 148 nM

## AACCGAGGCUAUCCUCUCCGCCUAUGUGAUACCAGAAUAAUUUUAUUCCCUUGGCAGCAUGACAUGAGGAUCACCCAUGUCUCUU
[3]
  apparent Kd: 17.6 nM
[4]
  apparent Kd: 20.3 nM

## GCUGGGUGCGCAAGGACCUGGCGUUGCGAUACCAGCACGGUAACGUGCCCUUGGCAGCGCACAUGAGGAUCACCCAUGUGGUGCG
[1]
  apparent Kd: 24.6 nM
[2]
  apparent Kd: 329 nM

## UUUACAUGAGGAUCACCCAUGUGCCAUGAUACCAGACAUGAAAAUGUCCCUUGGCAGCAUGAAUGAUUCAUAGGAUAAUUAUGGG
[3]
  apparent Kd: 99.2 nM
[4]
  apparent Kd: 98.8 nM

## CGGUUUGUGAUGGAUACCAGCAGAGAAAACGUUUAUCCUAACAUGAGGAUCACCCAUGUAUGCCCUUGGCAGCUGUUGUGGGCUG
[1]
  apparent Kd: 44.7 nM
[2]
  apparent Kd: 45.6 nM

## GGUAGCAGGACUGAUACCAGUCCAGCGAAUCAUACGACGCAACAUGAGGAUCACCCAUGUGACCCUUGGCAGCAGUCUGCUACCG
[3]
  apparent Kd: 25.4 nM
[4]
  apparent Kd: 12.8 nM
